Reference: ChEMBL document CHEMBL2146402, “Cytotoxic lignans from fruits of Cleistanthus indochinensis: synthesis of cleistantoxin derivatives” (J Nat Prod, 2012)
Active and inactive are the calls of the source. The rule behind the calls is not given here.

Key:
Assay type in all cases: functional, cell-based
KB [1] = assay: Cytotoxicity against human KB cells at 100 ug/mL after 72 hrs by neutral red assay
KB [2] = assay: Cytotoxicity against human KB cells after 72 hrs by neutral red assay
Summary of the method: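 KB human nasopharynx carcinoma cells grown in D-MEM with 10% fetal calf serum, 2 mM L-glutamine, penicillin G, streptomycin and gentamicin. Seeded at 3 × 10³ cells/mL and exposed to compounds (stocks in DMSO/H₂O 1:9) for 72 h at 37 °C in air/CO₂ 95:5. Living cells stained with neutral red, OD read at 540 nm. IC50 is the concentration reducing growth to 50% of control. Taxotere reference.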

[3] = Cytotoxicity against human MCF7/R cells; conditions: MCF7R
MCF7 = assay: Cytotoxicity against human MCF7 cells
HT-29 = assay: Cytotoxicity against human HT-29 cells

SMILES	Activity (KB [1])	IC50 (KB [2])	also measured
COc1c2c(cc3c1[C@H]1C(=O)OC[C@H]1[C@H](C(=O)n1ccnc1)[C@@H]3c1ccc3c(c1)OCO3)OCO2	inactive	–	–
COc1c2c(cc3c1[C@H]1C(=O)OC[C@H]1[C@H](C(=O)N(Cc1ccccc1)Cc1ccccc1)[C@@H]3c1ccc3c(c1)OCO3)OCO2	inactive	–	–
COc1c2c(cc3c1[C@H]1C(=O)OC[C@H]1[C@H](C(=O)NCc1ccc(F)cc1)[C@@H]3c1ccc3c(c1)OCO3)OCO2	inactive	–	–
COc1c2c(cc3c1[C@@H](C#N)[C@H]1COC(=O)[C@@H]1[C@@H]3c1ccc3c(c1)OCO3)OCO2	–	1.2 µg/mL	–
COc1c2c(cc3c1[C@H](O)[C@H]1COC(=O)[C@@H]1[C@@H]3c1ccc3c(c1)OCO3)OCO2 [CLEISTANTOXIN]	–	22 nM	IC50 [3]: 14 nM; IC50 (MCF7): 36 nM; IC50 (HT-29): 35 nM
COc1c2c(cc3c1[C@H]1C(=O)OC[C@H]1[C@H](C(=O)N1CCCCC1)[C@@H]3c1ccc3c(c1)OCO3)OCO2	–	42 µg/mL	–
COc1c2c(cc3c1[C@H]1C(=O)OC[C@H]1[C@H](C(=O)NC1CCCC1)[C@@H]3c1ccc3c(c1)OCO3)OCO2	inactive	–	–
COc1c2c(cc3c1[C@H]1C(=O)OC[C@H]1[C@H](C(=O)NC1CCCCCC1)[C@@H]3c1ccc3c(c1)OCO3)OCO2	–	26 µg/mL	–
COc1c2c(cc3c1[C@H]1C(=O)OC[C@H]1[C@H](C(=O)NCc1ccco1)[C@@H]3c1ccc3c(c1)OCO3)OCO2	inactive	–	–
COc1c2c(cc3c1[C@@H]1OC(=O)[C@H]([C@@H]3c3ccc4c(c3)OCO4)[C@@H]1CO)OCO2 [NEOCLEISTANTOXIN]	–	1400 nM	–
COc1c2c(cc3c1[C@H]1C(=O)OC[C@H]1[C@H](C(=O)NCc1ccc(Cl)c(Cl)c1)[C@@H]3c1ccc3c(c1)OCO3)OCO2	inactive	–	–
COc1c2c(cc3c1[C@H]1C(=O)OC[C@H]1[C@H](C(=O)O)[C@@H]3c1ccc3c(c1)OCO3)OCO2	inactive	–	–
